# What was measured:
# HepG2 [1] = assay: Hepatoprotective activity against APAP-induced toxicity in human HepG2 cells assessed as cell survival rate at 10 uM after 48 hrs by MTT assay relative to control; assay type: functional; conditions: HepG2, 48 h, read-out: Survival
# Summary of the method: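 HepG2 cells were co-treated with compound (10 μM final) and acetaminophen (10 mM final per methods; results text cites 8 mM) for 48 h. Bicyclol served as positive control and DMSO as negative control. MTT (0.5 mg/mL) was added for 4 h at 37 °C, formazan dissolved in DMSO, and A570 read. Survival = mean OD treated / mean OD solvent control.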
# A549 = assay: Cytotoxicity against human A549 cells measured after 72 hrs by MTT assay; conditions: A549, 72 h
# HepG2 [2] = assay: Cytotoxicity against human HepG2 cells measured after 72 hrs by MTT assay; conditions: HepG2, 72 h
# MCF7 = assay: Cytotoxicity against human MCF7 cells measured after 72 hrs by MTT assay; conditions: MCF7, 72 h
# HCT-116 = assay: Cytotoxicity against human HCT116 cells measured after 72 hrs by MTT assay; conditions: HCT-116, 72 h
# BGC-823 = assay: Cytotoxicity against human BGC823 cells measured after 72 hrs by MTT assay; conditions: BGC-823, 72 h
structure (smiles),measurement,setting,value
CC(C)[C@H]1CC[C@@H](CO)c2c(O)cc(C(=O)O)cc21,viability at 10 µM,HepG2 [1],33.2 to 41.6%
CC(C)[C@H]1CC[C@H](CO)c2c(O)cc(C(=O)O)cc21,viability at 10 µM,HepG2 [1],33.2 to 41.6%
C=C(CC[C@@H](C)[C@H]1CC[C@H]2C3=CC(=O)[C@H]4[C@H](O)[C@@H](O)CC[C@]4(C)[C@H]3CC[C@]12C)C(C)COC (stereo partly drawn),viability at 10 µM,HepG2 [1],33.2 to 41.6%
same,IC50,A549,> 10000 nM
same,IC50,HepG2 [2],> 10000 nM
same,IC50,MCF7,2600 nM
same,IC50,HCT-116,> 10000 nM
same,IC50,BGC-823,> 10000 nM
CC(=O)OC/C(=C\[C@@H]1[C@@H](C(C)C)CC[C@@]2(O)COC(=O)[C@@H]12)C(=O)O,viability at 10 µM,HepG2 [1],33.2 to 41.6%
CC(C)[C@H]1CC[C@H](C(=O)O)[C@H]2CCC(C(=O)O)=C[C@@H]21,viability at 10 µM,HepG2 [1],33.2 to 41.6%
C=C1CC[C@H](C(C)C)[C@@H](/C=C(\CC(=O)O)C(=O)O)[C@@H]1O,viability at 10 µM,HepG2 [1],33.2 to 41.6%
C=C(C)[C@@]12O[C@@H]1[C@@]1(C)C(=CC2=O)CC[C@@H](O)[C@@H]1C,viability at 10 µM,HepG2 [1],33.2 to 41.6%
COC(=O)c1cc(OC)c2c(c1-c1c(CO)cc(OC)c3c1OCO3)OCO2 [BICYCLOL],viability at 10 µM,HepG2 [1],31.9%
CC(=O)O[C@H]1C(=O)[C@@]2(C)[C@H]([C@H](OC(=O)c3ccccc3)[C@]3(O)C[C@H](OC(=O)[C@H](O)[C@@H](NC(=O)c4ccccc4)c4ccccc4)C(C)=C1C3(C)C)[C@]1(OC(C)=O)CO[C@@H]1C[C@@H]2O [PACLITAXEL],IC50,A549,13.7 nM
same,IC50,HepG2 [2],1.9 nM
same,IC50,MCF7,0.2 nM
same,IC50,HCT-116,1.8 nM
same,IC50,BGC-823,0.4 nM

# Reference: ChEMBL document CHEMBL4316657, “Sesquiterpenes from an Endophytic Aspergillus flavus” (J Nat Prod, 2019)
